The text below walks through data of ChEMBL document CHEMBL1155337, “N-substituted bis-C-alkyloxadiazolones as dual effectors: efficient intermediates to amidoximes or amidines and prodrug candidates of potent antimalarials” (Bioorg Med Chem Lett, 2009).

Data set [1] concerns Plasmodium vinckei petteri. The data set is described as follows: Antimalarial activity against Plasmodium vinckei petteri 279BY infected in Swiss mice (Mus musculus) assessed as reduction in parasitaemia level at 5 mg/kg, intraperitoneally relative to control. The data set is classed as functional. Also noted: scale not given: the % may be the effect or the level left. As to conditions: route intraperitoneal. In short, it runs like this: (§1)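 Female Swiss mice were infected with P. vinckei petteri 279BY on day 0. Compound was given intraperitoneally or orally once daily for four consecutive days (days 1–4 post infection). Three doses were tested per compound, with 3 mice per dose. Parasitemia was monitored against untreated control, and cleared animals were followed 28 days for recrudescence. ED50 was derived from the dose series.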

Data set [2] relates to Plasmodium vinckei petteri. The data set is described as follows: Antimalarial activity against Plasmodium vinckei petteri 279BY infected peroral daily dosed Swiss mice (Mus musculus) assessed as reduction in parasitaemia level measured after 4 days. The data set is classed as functional. The settings on record: po, 96 h. The gist of the method:
as §1

Data set [3] relates to Plasmodium falciparum. The data set is described as follows: Antimalarial activity against chloroquine-sensitive Plasmodium falciparum Nigerian. Type of data set: functional, organism-based. In short, it runs like this:
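In vitro IC50 values are means of at least two independent experiments, each run in duplicate.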

For data set [4], the system named is Plasmodium vinckei petteri. The data set is described as follows: Antimalarial activity against Plasmodium vinckei petteri 279BY infected in Swiss mice (Mus musculus) assessed as reduction in parasitaemia level at 10 mg/kg, intraperitoneal measured after 4 days. The settings on record: ip, 96 h. The data set is classed as functional. The gist of the method:
as §1

Data set [5] has as its system Plasmodium vinckei petteri. Description: Antimalarial activity against Plasmodium vinckei petteri 279BY infected in Swiss mice (Mus musculus) assessed as reduction in parasitaemia level at 180 mg, perorally relative to control. The data set is classed as functional. Also noted: scale not given: the % may be the effect or the level left. In short, it runs like this: as §1

The test system of data set [6] is Plasmodium vinckei petteri. Description: Antimalarial activity against Plasmodium vinckei petteri 279BY infected in Swiss mice (Mus musculus) at 10 mg/kg, intraperitoneal after 4 days. The data set is classed as functional, organism-based. Also noted: dose 10 mg/kg. The gist of the method: as §1
For data set [7], the system named is Plasmodium vinckei petteri. Description: Antimalarial activity against Plasmodium vinckei petteri 279BY infected in Swiss mice (Mus musculus) assessed as reduction in parasitaemia level at 90 mg/kg, perorally relative to control. Also noted: scale not given: the % may be the effect or the level left. As to conditions: route oral. Type of data set: functional. In short, it runs like this:
as §1

Data set [8] concerns Plasmodium vinckei petteri. Description: Antimalarial activity against Plasmodium vinckei petteri 279BY infected intraperitoneally daily dosed Swiss mice (Mus musculus) assessed as reduction in parasitaemia after 28 days. Type of data set: functional. The settings on record: ip, 672 h. The gist of the method: as §1
Data set [9] has as its system Mus musculus. The data set is described as follows: Toxicity in Plasmodium vinckei petteri 279BY infected Swiss mice (Mus musculus) at 5 mg/kg, intraperitoneally. Also noted: dose 5 mg/kg, route intraperitoneal. The settings on record: in vivo, ip. The data set is classed as organism-based.
Data set [10] concerns Mus musculus. Description: Toxicity in Plasmodium vinckei petteri 279BY infected Swiss mice (Mus musculus) at >10 mg/kg, intraperitoneally. The data set is classed as organism-based. As to conditions: in vivo, ip.

Active and inactive are the calls of the source. No cut-off for these calls is given here.

The ED50 is the midpoint of the dose-response relation. As a reminder, the IC50 is the concentration that inhibits the measured activity by half. As to `CCN/C(CCCCCCCCCCCC/C(=N/O)NCC)=N\O`, the figures for the Activity in data set [1] and in data set [5] were 76% and 20%, respectively. The figures for the ED50 in [2] and in data set [4] were greater than 180 mg/kg and 3.1 mg/kg, respectively. Besides, half-maximal inhibition in [3] (IC50) required 6.2 µM.

As for `CCn1c(CCCCCCCCCCCCc2noc(=O)n2CC)noc1=O`, the ED50 is greater than 20 mg/kg in data set [2] and greater than 10 mg/kg in data set [4]. Also, the IC50 in data set [3] was determined as 10 µM.

Regarding `O/N=C(/CCCCCCCCCCCC/C(=N/O)NCc1ccccc1)NCc1ccccc1`, the ED50 is greater than 90 mg/kg in [2] and greater than 20 mg/kg in [4]. The IC50 in [3] was determined as 1.04 µM.

Regarding `Cl.Cl.N=C(N)CCCCCCCCCCCCC(=N)N`, the ED50 is greater than 100 mg/kg in data set [2] and greater than 10 mg/kg in data set [4]. Also, in data set [6], the result was inactive.

For `COCCn1c(CCCCCCCCCCCCc2noc(=O)n2CCOC)noc1=O`, the ED50 in data set [2] is 90 mg/kg; in data set [4], greater than 20 mg/kg. In addition, in data set [3], the IC50 was 6.45 µM. In addition, the Activity in [7] is reported as 50%.

`CCNC(=N)CCCCCCCCCCCCC(=N)NCC.Cl.Cl`: the ED50 is 6.3 mg/kg in data set [8], greater than 180 mg/kg in [2] and 6.3 mg/kg in [4]. In addition, the IC50 in data set [3] amounted to 0.0094 µM.

With `COCCNC(=N)CCCCCCCCCCCCC(=N)NCCOC.Cl.Cl`, the ED50 in data set [8] is 8 mg/kg; in data set [2], greater than 90 mg/kg; in data set [4], 8 mg/kg. The compound further displayed an IC50 in [3] of 0.0092 µM.

In the case of `CN/C(CCCCCCCCCCCC/C(=N/O)NC)=N\O`, the Activity is 44% in data set [1] and “Toxic” in [9]. Besides, the ED50 in [2] was greater than 180 mg/kg. In data set [3], this compound came in with an IC50 of 10.1 µM.

As for `COCCN/C(CCCCCCCCCCCC/C(=N/O)NCCOC)=N\O`, the Activity is recorded as 33% in data set [1], 16% in data set [5] and “Toxic” in [9]. Besides, the ED50 in data set [2] was greater than 180 mg/kg. Further, it took 2.95 µM to reach half-maximal inhibition in data set [3] (IC50).

`Cl.Cl.N=C(CCCCCCCCCCCCC(=N)NCc1ccccc1)NCc1ccccc1`: the values for the ED50 in data set [2] and in data set [4] were greater than 90 mg/kg and greater than 20 mg/kg, respectively. The compound also yielded an IC50 in [3] of 0.0046 µM. Also, the result in data set [6] was inactive.

Take `CNC(=N)CCCCCCCCCCCCC(=N)NC.Cl.Cl`: in data set [10], the Activity result was “Toxic”. Further, in data set [2], the ED50 is greater than 180 mg/kg. The compound also displayed an IC50 in data set [3] of 0.0144 µM. For the same compound, the outcome in data set [6] was inactive.

Turning to `N/C(CCCCCCCCCCCC/C(N)=N/O)=N\O`, the ED50 in data set [2] was 120 mg/kg.

With `Cc1c(CCO)sc[n+]1CCCCCCCCCCCC[n+]1csc(CCO)c1C.[Br-].[Br-]` [ALBITIAZOLIUM BROMIDE], the ED50 in [2] worked out at 13 mg/kg; in data set [4], 0.2 mg/kg.

For `O=c1onc(CCCCCCCCCCCCc2noc(=O)n2Cc2ccccc2)n1Cc1ccccc1`, the ED50 in data set [2] was greater than 90 mg/kg; in data set [4], greater than 20 mg/kg. Moreover, in [3], the IC50 worked out at 4.95 µM.

As for `O=c1[nH]c(CCCCCCCCCCCCc2noc(=O)[nH]2)no1`, the ED50 was 100 mg/kg in data set [2] and greater than 20 mg/kg in data set [4].

In the case of `Cn1c(CCCCCCCCCCCCc2noc(=O)n2C)noc1=O`, the ED50 in data set [2] is greater than 45 mg/kg; in data set [4], greater than 20 mg/kg.
